Measurements of several laboratories.
Target: Serine/threonine-protein kinase D2 (PRKD2, Homo sapiens, UniProt Q9BZL6)
Sequence (Q9BZL6 1-878, as in one of the studies): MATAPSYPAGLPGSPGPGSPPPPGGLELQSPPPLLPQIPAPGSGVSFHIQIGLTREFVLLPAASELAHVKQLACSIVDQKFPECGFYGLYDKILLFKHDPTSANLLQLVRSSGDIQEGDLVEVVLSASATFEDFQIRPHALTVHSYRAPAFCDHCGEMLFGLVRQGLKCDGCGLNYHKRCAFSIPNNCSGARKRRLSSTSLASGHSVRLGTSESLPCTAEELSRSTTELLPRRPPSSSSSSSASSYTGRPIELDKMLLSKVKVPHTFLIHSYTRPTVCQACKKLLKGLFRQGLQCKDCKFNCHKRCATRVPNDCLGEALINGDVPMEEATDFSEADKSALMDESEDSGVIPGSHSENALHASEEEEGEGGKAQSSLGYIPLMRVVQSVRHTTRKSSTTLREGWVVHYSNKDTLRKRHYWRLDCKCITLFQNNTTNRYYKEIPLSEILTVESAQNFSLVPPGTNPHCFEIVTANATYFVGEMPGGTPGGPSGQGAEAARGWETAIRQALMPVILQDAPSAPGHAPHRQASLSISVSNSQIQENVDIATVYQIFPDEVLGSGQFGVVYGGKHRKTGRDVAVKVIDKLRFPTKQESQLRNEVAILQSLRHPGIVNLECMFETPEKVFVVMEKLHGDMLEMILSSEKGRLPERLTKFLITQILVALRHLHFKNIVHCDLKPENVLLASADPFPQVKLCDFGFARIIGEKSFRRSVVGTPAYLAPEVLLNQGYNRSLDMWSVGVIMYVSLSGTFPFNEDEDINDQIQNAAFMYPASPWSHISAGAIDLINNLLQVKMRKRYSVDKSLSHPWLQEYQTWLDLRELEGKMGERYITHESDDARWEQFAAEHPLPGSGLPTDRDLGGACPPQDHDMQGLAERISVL

SMILES | test | conditions | endpoint | value
Cn1cncc1[C@](O)(COc1ccc(C#N)cc1-c1ccc(OC(F)(F)F)cc1)c1ccc(C#N)cc1 | cell-free assay, competition with immobilised ligand | 1 µM | remaining binding | 84%
COc1ncccc1-c1cnn2ccc(N3CCN(C(=O)OC(C)C)CC3)nc12 | binding, competition with immobilised ligand | 1 µM | remaining binding | 100%
Cc1nn(C)cc1-c1nc2c(N3CCN(Cc4ccc(Cl)cc4)CC3)c(Cl)cnc2[nH]1 | binding, competition with immobilised ligand | 1 µM | remaining binding | 100%
CC(C)(C)c1cc(C=C(C#N)C#N)cc(Br)c1O | enzyme activity, inhibitor | 0.5 µM | remaining activity | 108%
Cn1cc(-c2cc(F)cc(N3CCn4c(cc5c4CCCC5)C3=O)c2CO)cc(Nc2ccc(N3CCN(C4COC4)CC3)cn2)c1=O | enzyme activity, inhibitor | 0.1 µM | inhibition | 11%
COc1cc(Nc2ncc(F)c(Nc3ccc4c(n3)NC(=O)C(C)(C)O4)n2)cc(OC)c1OC | binding | 10 µM | inhibition | 0%
Nc1ncc(-c2nc(N3CCOCC3)nc(N3CCOCC3)n2)c(C(F)F)n1 | binding, competition with immobilised ligand | 10 µM | remaining binding | 99%
O=c1[nH]c2ccccc2n1C1CCN(Cc2ccc(-c3[nH]c4cc5ncnc5cc4nc3-c3ccccc3)cc2)CC1 | cell-free assay | 0.5 µM | remaining signal | 109%
Cn1cc(-c2cccc(N3CCc4c(sc5c4CC(C)(C)C5)C3=O)c2CO)cc(Nc2ccncn2)c1=O | enzyme activity, inhibitor | 1 µM | inhibition | 0%
